From ChEMBL document CHEMBL5096174, “The Natural Alkaloid Berberine Can Reduce the Number of Pseudomonas aeruginosa Tolerant Cells” (2021) come the findings set out here.

The structures appear in SMILES notation. Converted amounts (≈) assume the structure as drawn. The source made the active and inactive calls.

Experiment [1] has as its system Pseudomonas aeruginosa. As to the kind of experiment: Bactericidal activity against wild type Pseudomonas aeruginosa K767 assessed as increase in biofilm production at 80 ug/ml incubated overnight by crystal voilet staining based analysis relative to control. The class given is functional. As to conditions: dose 80 µg/ml. Summed up:
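Biofilms grown overnight at 37 °C in flat-bottom microtiter plates in LB with or without berberine 80 µg/mL. Planktonic OD600 recorded; washed sessile phase stained 15 min with 1% crystal violet, dye taken up in 96% ethanol, OD570 read. Output is OD570/OD600. Run in triplicate.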

Experiment [2] deals with Pseudomonas aeruginosa. Nature of the experiment: Bactericidal activity against Pseudomonas aeruginosa K1525 mexY mutant assessed as increase in biofilm production at 80 ug/ml incubated overnight by crystal voilet staining based analysis relative to control. The class given is functional. As to conditions: dose 80 µg/ml. The gist of the method:
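Biofilms grown overnight at 37 °C in LB with or without berberine 80 µg/mL in flat-bottom microtiter wells. Planktonic phase removed and its OD600 read. Sessile phase washed with water, stained with 1% crystal violet for 15 min, washed, solubilised in 96% ethanol and read at OD570. Values normalised as OD570/OD600. Triplicate.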

A short description of experiment [3]: Inhibition of efflux pump in wild type Pseudomonas aeruginosa K767 assessed as fold reduction in CFU count in presence of tobramycin incubated for 24 hrs by ethidium bromide efflux assay relative to tobramycin alone. As to conditions: in the assay text read “by planktonic persistence assay” for “by ethidium bromide efflux assay”. Summed up:
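Stationary-phase overnight LB cultures (37 °C) exposed to tobramycin 20xMIC alone or with berberine 80 µg/mL for 24 h at 37 °C. At 0, 7 and 24 h, aliquots PBS-washed, 10-fold serially diluted, plated on antibiotic-free CLED agar. CFU counted after 24 h at 37 °C. Biological duplicate.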

The test system of experiment [4] is Pseudomonas aeruginosa. As to the kind of experiment: Antibacterial activity against clinical isolate Pseudomonas aeruginosa C84 assessed as log reduction in tolerant cell in presence of berberine by broth microdilution method. The experiment is classed as functional. The gist of the method: (§1)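 Overnight LB cultures at 37 °C were exposed to tobramycin 20xMIC, alone or with berberine 80 µg/mL, for 24 h at 37 °C. Aliquots were PBS-washed, serially 10-fold diluted and plated on antibiotic-free CLED agar. CFUs were counted after 24 h at 37 °C, before exposure (T0) and at T24. Biological duplicates.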
On the technique in general: Broth dilution looks for growth in wells or tubes with falling amounts of substance.

For experiment [5], the system named is Pseudomonas aeruginosa. As to the kind of experiment: Bactericidal activity against Pseudomonas aeruginosa K1525 mexY mutant assessed as reduction in log increase in tolerant cells at 1000 times MIC measured after 24 hrs. The experiment is classed as functional. The gist of the method: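 Biofilms were grown overnight in LB in 35 mm dishes at 37 °C, then held 24 h at 37 °C in LB with tobramycin 1000xMIC, alone or with berberine 80 or 320 µg/mL. Biofilms were detached mechanically at T0 and T24, resuspended in PBS, 10-fold diluted and plated on CLED agar, and CFUs were counted after 24 h at 37 °C. Biological triplicates.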

In experiment [6] the test system is Pseudomonas aeruginosa. Nature of the experiment: Bactericidal activity against wild type Pseudomonas aeruginosa K767 persisters assessed as reduction in CFU at 20 times MIC incubated for 24 hrs by planktonic persistance assay. The class given is functional. The gist of the method: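 Stationary-phase overnight LB cultures at 37 °C were exposed to tobramycin 20xMIC, alone or with berberine 80 µg/mL, for 24 h at 37 °C. At 0, 7 and 24 h, aliquots were PBS-washed, 10-fold diluted and plated on antibiotic-free CLED agar, and survivor CFUs were counted after 24 h at 37 °C. Mean of two biological replicates ± SD.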

For experiment [7], the system named is Pseudomonas aeruginosa. Nature of the experiment: Antibacterial activity against Pseudomonas aeruginosa NC04 cystic fibrosis assessed as tobramycin MIC in presence of berberine. The class given is functional. Summed up:
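Broth microdilution per CLSI; tobramycin MIC determined with berberine present at 80 µg/mL. Synergy defined as MIC in presence of berberine ≥4 times lower than tobramycin alone.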

For experiment [8], the system named is Pseudomonas aeruginosa. Nature of the experiment: Antibacterial activity against clinical isolate Pseudomonas aeruginosa C84 assessed as fold reduction in MIC in presence of berberine by broth microdilution method. The class given is functional. The gist of the method: (§2)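 Tobramycin MIC was determined without and with berberine 80 µg/mL by CLSI broth microdilution. The combination was called synergistic when the MIC with berberine was ≥4 times lower than with tobramycin alone.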

Experiment [9] concerns Pseudomonas aeruginosa. As to the kind of experiment: Antibacterial activity against Pseudomonas aeruginosa NC06 cystic fibrosis assessed as reduction in bacterial growth. The class given is functional.
For experiment [10], the system named is Pseudomonas aeruginosa. As to the kind of experiment: Antibacterial activity against Pseudomonas aeruginosa NC02 cystic fibrosis assessed as tobramycin MIC in presence of berberine. The experiment is classed as functional. The gist of the method: (§3)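 Tobramycin MIC by CLSI broth microdilution in the presence of berberine 80 µg/mL.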
Experiment [11] concerns Pseudomonas aeruginosa. Nature of the experiment: Antibacterial activity against cystic fibrosis isolate Pseudomonas aeruginosa C25 assessed as fold reduction in MIC in presence of berberine by broth microdilution method. The class given is functional. Summed up:
as §2

Experiment [12] has as its system Pseudomonas aeruginosa. Nature of the experiment: Antibacterial activity against cystic fibrosis isolate Pseudomonas aeruginosa C25 assessed as log reduction in tolerant cell in presence of berberine by broth microdilution method. The class given is functional. Summed up: as §1
The subject of experiment [13] is Pseudomonas aeruginosa. Nature of the experiment: Antibacterial activity against cystic fibrosis isolate Pseudomonas aeruginosa NC06 assessed as fold reduction in MIC in presence of berberine by broth microdilution method. The experiment is classed as functional. Summed up: as §2
Experiment [14] relates to Pseudomonas aeruginosa. As to the kind of experiment: Antibacterial activity against Pseudomonas aeruginosa K1525 mexY mutant assessed as reduction in bacterial growth rate in presence of berberine. The experiment is classed as functional, organism-based. Summed up: (§4)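 Overnight LB cultures diluted to OD600 0.1 and shaken at 140 rpm, 37 °C, for 24 h with or without berberine 80 µg/mL. OD600 read at 2, 4, 6, 8 and 24 h. Biological triplicates.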

Experiment [15] deals with Pseudomonas aeruginosa. Nature of the experiment: Antibacterial activity against Pseudomonas aeruginosa NC10 cystic fibrosis assessed as reduction in bacterial growth. The class given is functional.
Experiment [16] concerns Pseudomonas aeruginosa. As to the kind of experiment: Antibacterial activity against clinical isolate Pseudomonas aeruginosa C54 assessed as fold reduction in MIC in presence of berberine by broth microdilution method. The class given is functional. The gist of the method:
as §2

For experiment [17], the system named is Pseudomonas aeruginosa. Nature of the experiment: Antibacterial activity against cystic fibrosis isolate Pseudomonas aeruginosa C30 assessed as log reduction in tolerant cell in presence of berberine by broth microdilution method. The experiment is classed as functional. The gist of the method:
as §1

Experiment [18] has as its system Pseudomonas aeruginosa. Nature of the experiment: Antibacterial activity against Pseudomonas aeruginosa NC01 cystic fibrosis assessed as reduction in bacterial growth. The class given is functional.
In experiment [19] the test system is Pseudomonas aeruginosa. As to the kind of experiment: Antibacterial activity against clinical isolate Pseudomonas aeruginosa C54 assessed as log reduction in tolerant cell in presence of berberine by broth microdilution method. The class given is functional. Summed up:
as §1

For experiment [20], the system named is Pseudomonas aeruginosa. As to the kind of experiment: Antibacterial activity against Pseudomonas aeruginosa NC04 cystic fibrosis assessed as reduction in bacterial growth. The class given is functional.
For experiment [21], the system named is Pseudomonas aeruginosa. As to the kind of experiment: Antibacterial activity against wild type Pseudomonas aeruginosa K767 assessed as reduction in bacterial growth rate in presence of berberine. The experiment is classed as functional, organism-based. Summed up:
as §4

Experiment [22] concerns Pseudomonas aeruginosa. As to the kind of experiment: Antibacterial activity against clinical isolate Pseudomonas aeruginosa C59 assessed as fold reduction in MIC in presence of berberine by broth microdilution method. The class given is functional. The gist of the method:
as §2

Experiment [23] has as its system Pseudomonas aeruginosa. Nature of the experiment: Antibacterial activity against Pseudomonas aeruginosa NC02 cystic fibrosis assessed as reduction in bacterial growth. The experiment is classed as functional.
Experiment [24] relates to Pseudomonas aeruginosa. As to the kind of experiment: Antibacterial activity against Pseudomonas aeruginosa NC06 cystic fibrosis assessed as tobramycin MIC in presence of berberine. The class given is functional. Summed up: as §3
Experiment [25] concerns Pseudomonas aeruginosa. Nature of the experiment: Antibacterial activity against cystic fibrosis isolate Pseudomonas aeruginosa AR48 assessed as fold reduction in MIC in presence of berberine by broth microdilution method. The experiment is classed as functional. The gist of the method:
as §2

Experiment [26] relates to Pseudomonas aeruginosa. As to the kind of experiment: Antibacterial activity against Pseudomonas aeruginosa C61 assessed as log reduction of bacterial population measured after 24 hrs. The class given is functional. Summed up:
as §1

In experiment [27] the test system is Pseudomonas aeruginosa. As to the kind of experiment: Bactericidal activity against Pseudomonas aeruginosa K1525 mexY mutant persisters assessed as reduction in CFU at 20 times MIC incubated for 24 hrs by planktonic persistance assay. The experiment is classed as functional. The gist of the method:
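Stationary-phase (overnight, LB, 37 °C) cultures exposed to tobramycin 20xMIC with or without berberine 80 µg/mL for 24 h at 37 °C. Aliquots taken before exposure and at 24 h, PBS-washed, serially 10-fold diluted and plated on antibiotic-free CLED agar. Surviving CFU counted after 24 h at 37 °C. Biological duplicate.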

For experiment [28], the system named is Pseudomonas aeruginosa. As to the kind of experiment: Antibacterial activity against Pseudomonas aeruginosa NC10 cystic fibrosis assessed as tobramycin MIC in presence of berberine. The experiment is classed as functional. The gist of the method:
as §3

The test system of experiment [29] is Pseudomonas aeruginosa. Nature of the experiment: Antibacterial activity against Pseudomonas aeruginosa NC01 cystic fibrosis assessed as tobramycin MIC in presence of berberine. The class given is functional. The gist of the method:
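Broth microdilution per CLSI guidelines, tobramycin MIC determined in presence of berberine 80 μg/mL; strains grown in LB. Combination considered synergistic when MIC with berberine was ≥4 times lower than tobramycin alone.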

The subject of experiment [30] is Pseudomonas aeruginosa. As to the kind of experiment: Antibacterial activity against cystic fibrosis isolate Pseudomonas aeruginosa NC06 assessed as reduction in tolerant cell in presence of berberine by broth microdilution method. The class given is functional. Summed up:
as §1

With `COc1ccc2cc3[n+](cc2c1OC)CCc1cc2c(cc1-3)OCO2` [BERBERINE], the Activity in experiment [1] turned out to be 100%; in experiment [2], 50%. Moreover, in [3], the fold change (FC) is 10.

Turning to `NC[C@H]1O[C@H](O[C@H]2[C@H](O)[C@@H](O[C@H]3O[C@H](CO)[C@@H](O)[C@H](N)[C@H]3O)[C@H](N)C[C@@H]2N)[C@H](N)C[C@@H]1O` [TOBRAMYCIN], the “log(activity)” value in experiment [4] came out at 0.5; in experiment [5], 3; in experiment [6] it was 4.11e+07; in experiment [12] it was 2.5; in experiment [17] it was 3; in experiment [19] it was 1.5. In addition, the “log(activity)” value in experiment [26] is 1; in [30] it was 2. Also, the MIC in experiment [7] was less than 0.125 µg/mL; in experiment [9] it was 2 µg/mL (≈ 4.28 µM); in experiment [10], 16 µg/mL; in [15], 1 µg/mL (≈ 2.14 µM); in [18] it was 16 µg/mL (≈ 34.2 µM); in [20] it was 0.5 µg/mL (≈ 1.07 µM). The MIC was found to be 32 µg/mL (≈ 68.4 µM) in [23], 0.5 µg/mL in [24], 0.25 µg/mL in [28] and 8 µg/mL in [29]. Further, the “fold change (FC)” value in experiment [8] was 4; in experiment [11] it was 16; in [13], 4; in experiment [16] it was 2; in [22], 2; in experiment [25], 4. Besides, the result in experiment [14] and in experiment [21] was Active. In addition, in [27], the Activity amounted to 250000 CFU/ml.

By MIC is commonly meant the least concentration at which growth counts as inhibited.
